Reference: the M2OR odorant receptor database
Positions count from the first letter of the chain named.

Experiments:
Settings in all cases: stereoisomer not certain
OR2J2 (Homo sapiens) = biological target: T1, OR2J2 (Homo sapiens) (UniProt O76002)
T1 sequence (whole entry): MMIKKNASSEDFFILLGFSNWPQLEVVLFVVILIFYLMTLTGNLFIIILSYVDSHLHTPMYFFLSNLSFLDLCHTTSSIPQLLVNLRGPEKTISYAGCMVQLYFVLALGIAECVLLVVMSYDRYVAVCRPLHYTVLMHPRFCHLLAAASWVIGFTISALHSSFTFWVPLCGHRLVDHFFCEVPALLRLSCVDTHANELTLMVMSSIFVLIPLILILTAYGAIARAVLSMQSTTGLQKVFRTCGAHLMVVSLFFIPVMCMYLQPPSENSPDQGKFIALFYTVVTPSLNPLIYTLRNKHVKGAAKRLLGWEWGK
Method in brief: (§1)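 Whether a receptor–molecule pair is responsive (active) rests on the original authors' judgment that its measured signal was statistically different from baseline. Pairs without that judgment are non-responsive (inactive). Sources used varied assay methods, commonly transient luciferase assays in mammalian cell lines.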

OR2J1 [1] = test system: OR2J1
Method in brief: as §1
Target sequence in this assay (as listed by the source): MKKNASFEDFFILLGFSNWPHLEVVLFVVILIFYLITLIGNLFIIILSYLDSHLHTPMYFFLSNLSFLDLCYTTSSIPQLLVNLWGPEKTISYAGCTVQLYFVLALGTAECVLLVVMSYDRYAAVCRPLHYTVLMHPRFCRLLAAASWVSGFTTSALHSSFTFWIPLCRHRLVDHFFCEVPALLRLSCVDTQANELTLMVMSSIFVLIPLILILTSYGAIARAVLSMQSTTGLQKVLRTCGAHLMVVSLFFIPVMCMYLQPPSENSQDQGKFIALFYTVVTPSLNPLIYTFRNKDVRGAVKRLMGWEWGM

OR2J1 [2] = test system: OR2J1; remark: listed apart in the source
Method in brief: as §1

OR2J1 (Homo sapiens) = biological target: T2, OR2J1 (Homo sapiens) (UniProt Q9GZK6)
T2 sequence (whole entry): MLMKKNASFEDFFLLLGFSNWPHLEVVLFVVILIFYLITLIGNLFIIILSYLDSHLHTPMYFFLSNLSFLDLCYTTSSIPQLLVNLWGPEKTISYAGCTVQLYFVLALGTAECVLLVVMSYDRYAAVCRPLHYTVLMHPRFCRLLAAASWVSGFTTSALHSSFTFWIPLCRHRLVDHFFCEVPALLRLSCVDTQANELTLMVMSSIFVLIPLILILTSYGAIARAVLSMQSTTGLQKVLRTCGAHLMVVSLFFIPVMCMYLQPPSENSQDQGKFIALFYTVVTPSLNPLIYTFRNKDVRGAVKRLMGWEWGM
Method in brief: as §1

OR2J3 (Homo sapiens) = biological target: T3, OR2J3 (Homo sapiens) (UniProt O76001)
T3 sequence (whole entry): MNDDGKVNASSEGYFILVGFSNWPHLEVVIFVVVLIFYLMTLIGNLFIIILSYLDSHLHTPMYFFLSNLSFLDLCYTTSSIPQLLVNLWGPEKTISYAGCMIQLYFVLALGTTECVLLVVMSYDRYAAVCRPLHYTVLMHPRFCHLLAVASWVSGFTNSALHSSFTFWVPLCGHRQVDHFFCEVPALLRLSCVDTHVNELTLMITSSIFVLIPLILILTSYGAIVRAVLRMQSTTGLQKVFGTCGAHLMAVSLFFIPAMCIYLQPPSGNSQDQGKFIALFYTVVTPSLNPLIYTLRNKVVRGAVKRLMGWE
Method in brief: as §1

OR2K2 (Homo sapiens) = biological target: T4, OR2K2 (Homo sapiens) (UniProt Q8NGT1)
T4 sequence (whole entry): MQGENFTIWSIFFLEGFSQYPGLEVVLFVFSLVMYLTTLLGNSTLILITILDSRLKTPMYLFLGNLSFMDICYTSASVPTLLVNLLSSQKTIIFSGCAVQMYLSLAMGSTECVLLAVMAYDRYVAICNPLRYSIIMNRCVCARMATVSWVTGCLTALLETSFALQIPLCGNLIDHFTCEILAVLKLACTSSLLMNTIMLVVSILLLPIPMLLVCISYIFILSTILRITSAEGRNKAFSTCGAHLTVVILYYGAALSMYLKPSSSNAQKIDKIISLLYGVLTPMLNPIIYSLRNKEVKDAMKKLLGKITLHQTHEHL
Method in brief: as §1

OR2L13 (Homo sapiens) = biological target: T5, OR2L13 (Homo sapiens) (UniProt Q8N349)
T5 sequence (whole entry): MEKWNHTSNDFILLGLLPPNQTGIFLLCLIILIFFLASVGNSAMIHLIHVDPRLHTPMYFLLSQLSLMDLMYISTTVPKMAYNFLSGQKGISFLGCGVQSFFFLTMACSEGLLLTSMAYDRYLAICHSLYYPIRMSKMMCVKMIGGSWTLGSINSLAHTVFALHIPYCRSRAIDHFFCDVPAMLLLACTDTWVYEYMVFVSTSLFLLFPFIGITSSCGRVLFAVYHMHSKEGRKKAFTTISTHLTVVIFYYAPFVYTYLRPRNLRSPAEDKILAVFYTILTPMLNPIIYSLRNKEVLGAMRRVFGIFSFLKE
Method in brief: as §1

OR2L2 (Homo sapiens) = biological target: T6, OR2L2 (Homo sapiens) (UniProt Q8NH16)
T6 sequence (whole entry): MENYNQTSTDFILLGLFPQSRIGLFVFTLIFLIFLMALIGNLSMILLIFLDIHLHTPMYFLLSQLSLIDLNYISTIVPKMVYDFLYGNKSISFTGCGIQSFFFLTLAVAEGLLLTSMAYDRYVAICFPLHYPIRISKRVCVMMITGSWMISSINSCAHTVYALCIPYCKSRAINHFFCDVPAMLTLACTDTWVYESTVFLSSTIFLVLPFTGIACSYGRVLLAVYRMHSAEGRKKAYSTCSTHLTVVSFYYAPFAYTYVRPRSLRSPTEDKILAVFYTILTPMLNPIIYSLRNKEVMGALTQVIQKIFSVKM
Method in brief: as §1

OR2L3 (Homo sapiens) = biological target: T7, OR2L3 (Homo sapiens) (UniProt Q8NG85)
T7 sequence (whole entry): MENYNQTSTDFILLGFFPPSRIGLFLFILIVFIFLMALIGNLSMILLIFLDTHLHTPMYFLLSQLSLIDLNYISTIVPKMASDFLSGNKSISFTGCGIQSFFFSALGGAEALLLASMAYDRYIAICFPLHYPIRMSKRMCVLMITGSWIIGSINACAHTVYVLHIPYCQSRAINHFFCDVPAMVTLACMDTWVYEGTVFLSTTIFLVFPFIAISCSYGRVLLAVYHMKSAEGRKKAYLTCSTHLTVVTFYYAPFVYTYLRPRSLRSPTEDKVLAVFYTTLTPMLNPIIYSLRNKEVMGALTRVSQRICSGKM
Method in brief: as §1

OR2L5 (Homo sapiens) = biological target: T8, OR2L5 (Homo sapiens) (UniProt Q8NG80)
T8 sequence (whole entry): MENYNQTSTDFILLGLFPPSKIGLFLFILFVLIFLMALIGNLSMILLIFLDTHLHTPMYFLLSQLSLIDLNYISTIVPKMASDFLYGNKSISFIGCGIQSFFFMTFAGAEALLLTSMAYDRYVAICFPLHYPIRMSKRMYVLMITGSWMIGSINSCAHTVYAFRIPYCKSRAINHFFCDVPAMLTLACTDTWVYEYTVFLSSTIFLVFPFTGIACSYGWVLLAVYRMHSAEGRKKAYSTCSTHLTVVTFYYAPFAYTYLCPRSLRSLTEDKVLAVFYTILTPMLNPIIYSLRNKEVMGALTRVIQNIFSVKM
Method in brief: as §1

OR2L8 (Homo sapiens) = biological target: T9, OR2L8 (Homo sapiens) (UniProt Q8NGY9)
T9 sequence (whole entry): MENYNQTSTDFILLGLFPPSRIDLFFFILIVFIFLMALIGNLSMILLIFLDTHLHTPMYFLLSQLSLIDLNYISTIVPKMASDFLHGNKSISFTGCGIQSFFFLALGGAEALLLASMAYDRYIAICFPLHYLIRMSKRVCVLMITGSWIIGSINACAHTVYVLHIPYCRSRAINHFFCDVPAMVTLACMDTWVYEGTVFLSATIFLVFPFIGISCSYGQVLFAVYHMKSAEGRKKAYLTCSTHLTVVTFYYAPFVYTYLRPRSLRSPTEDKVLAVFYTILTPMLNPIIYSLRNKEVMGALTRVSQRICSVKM
Method in brief: as §1

OR2M2 (Homo sapiens) = biological target: T10, OR2M2 (Homo sapiens) (UniProt Q96R28)
T10 sequence (whole entry): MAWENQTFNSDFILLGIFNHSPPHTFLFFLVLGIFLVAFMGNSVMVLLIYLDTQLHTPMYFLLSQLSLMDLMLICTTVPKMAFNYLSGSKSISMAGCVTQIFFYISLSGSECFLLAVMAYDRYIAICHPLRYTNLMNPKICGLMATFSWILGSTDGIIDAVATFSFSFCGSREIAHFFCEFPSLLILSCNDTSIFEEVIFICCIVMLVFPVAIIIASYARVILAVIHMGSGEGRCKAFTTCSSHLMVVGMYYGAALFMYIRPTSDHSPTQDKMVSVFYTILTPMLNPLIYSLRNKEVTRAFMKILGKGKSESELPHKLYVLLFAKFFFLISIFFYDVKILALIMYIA
Method in brief: as §1

OR2M3 (Homo sapiens) = biological target: T11, OR2M3 (Homo sapiens) (UniProt Q8NG83)
T11 sequence (whole entry): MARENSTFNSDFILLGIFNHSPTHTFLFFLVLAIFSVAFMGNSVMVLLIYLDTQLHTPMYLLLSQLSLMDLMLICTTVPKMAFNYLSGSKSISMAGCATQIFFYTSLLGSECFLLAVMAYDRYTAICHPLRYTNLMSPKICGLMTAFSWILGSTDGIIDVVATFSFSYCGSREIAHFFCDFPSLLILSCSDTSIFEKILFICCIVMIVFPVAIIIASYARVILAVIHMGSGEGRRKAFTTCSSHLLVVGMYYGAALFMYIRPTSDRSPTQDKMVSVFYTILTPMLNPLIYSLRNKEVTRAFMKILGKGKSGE
Method in brief: as §1

OR2H2 = test system: T12, OR2H2
T12 sequence (whole entry): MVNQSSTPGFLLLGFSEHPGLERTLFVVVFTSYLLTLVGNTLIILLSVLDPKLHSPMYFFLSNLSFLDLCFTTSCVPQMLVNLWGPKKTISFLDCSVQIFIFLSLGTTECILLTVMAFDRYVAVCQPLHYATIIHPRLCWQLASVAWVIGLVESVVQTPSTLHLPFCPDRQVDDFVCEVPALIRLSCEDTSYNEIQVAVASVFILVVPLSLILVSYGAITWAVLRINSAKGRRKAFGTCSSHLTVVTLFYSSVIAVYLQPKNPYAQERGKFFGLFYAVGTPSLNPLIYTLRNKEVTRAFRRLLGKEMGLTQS
Method in brief: as §1

OR2J1 L14I V182A = test system: T13, OR2J1 L14I V182A
T13 sequence (whole entry): T2 sequence (whole entry) with L14I, V182A
Method in brief: as §1

OR2J2 = test system: T14, OR2J2
T14 sequence (whole entry): T1 sequence (whole entry) with H74Y, A111T, A146V, A218T
Method in brief: as §1

OR2J3 = test system: T15, OR2J3
T15 sequence (whole entry): T3 sequence (whole entry) with V228I, I261M
Method in brief: as §1
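Note: active if original authors judged signal statistically different from baseline.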

SMILES: CCC(C(=O)O)c1ccccc1 (configuration not stated)
- odorant receptor agonist call (OR2J2 (Homo sapiens)): inactive

SMILES: CCCCCC1=C(C)CCC1=O
- odorant receptor agonist call (OR2J2 (Homo sapiens)): inactive

SMILES: CCCC(C)=CC(=O)O
- odorant receptor agonist call (OR2J1 [1]): inactive
- odorant receptor agonist call (OR2J1 [2]): inactive

SMILES: CCCCC(S)C(C)CO (configuration not stated)
- odorant receptor agonist call (OR2J1 (Homo sapiens)): inactive
- odorant receptor agonist call (OR2J2 (Homo sapiens)): inactive
- odorant receptor agonist call (OR2J3 (Homo sapiens)): inactive
- odorant receptor agonist call (OR2K2 (Homo sapiens)): inactive
- odorant receptor agonist call (OR2L13 (Homo sapiens)): inactive
- odorant receptor agonist call (OR2L2 (Homo sapiens)): inactive
- odorant receptor agonist call (OR2L3 (Homo sapiens)): inactive
- odorant receptor agonist call (OR2L5 (Homo sapiens)): inactive
- odorant receptor agonist call (OR2L8 (Homo sapiens)): inactive
- odorant receptor agonist call (OR2M2 (Homo sapiens)): inactive
- odorant receptor agonist call (OR2M3 (Homo sapiens)): inactive

SMILES: CCCCCOC(=O)CCCCC
- odorant receptor agonist call (OR2J2 (Homo sapiens)): inactive

SMILES: CC(=O)Oc1ccccc1
- odorant receptor agonist call (OR2J2 (Homo sapiens)): inactive

SMILES: CCCCCCCCCCO
- odorant receptor agonist call (OR2J2 (Homo sapiens)): active

SMILES: CC1CCCCCCCCCCCCC(=O)C1 (configuration not stated)
- odorant receptor agonist call (OR2J1 (Homo sapiens)): inactive
- odorant receptor agonist call (OR2J2 (Homo sapiens)): inactive
- odorant receptor agonist call (OR2J3 (Homo sapiens)): inactive
- odorant receptor agonist call (OR2K2 (Homo sapiens)): inactive
- odorant receptor agonist call (OR2L13 (Homo sapiens)): inactive
- odorant receptor agonist call (OR2L3 (Homo sapiens)): inactive
- odorant receptor agonist call (OR2L5 (Homo sapiens)): inactive
- odorant receptor agonist call (OR2L8 (Homo sapiens)): inactive
- odorant receptor agonist call (OR2M2 (Homo sapiens)): inactive
- odorant receptor agonist call (OR2M3 (Homo sapiens)): inactive

SMILES: CC1=NC(C)C(C)S1 (configuration not stated)
- odorant receptor agonist call (OR2H2): inactive
- odorant receptor agonist call (OR2J1 (Homo sapiens)): inactive
- odorant receptor agonist call (OR2J1 L14I V182A): inactive
- odorant receptor agonist call (OR2J2): inactive
- odorant receptor agonist call (OR2J3 (Homo sapiens)): inactive
- odorant receptor agonist call (OR2J3): inactive
- odorant receptor agonist call (OR2K2 (Homo sapiens)): inactive
- odorant receptor agonist call (OR2L13 (Homo sapiens)): inactive
- odorant receptor agonist call (OR2L2 (Homo sapiens)): inactive
- odorant receptor agonist call (OR2L3 (Homo sapiens)): inactive
- odorant receptor agonist call (OR2L5 (Homo sapiens)): inactive
- odorant receptor agonist call (OR2L8 (Homo sapiens)): inactive
- odorant receptor agonist call (OR2M2 (Homo sapiens)): inactive
- odorant receptor agonist call (OR2M3 (Homo sapiens)): inactive

SMILES: CCCCCCCCO
- odorant receptor agonist call (OR2L2 (Homo sapiens)): inactive

SMILES: CCCCCCCCCCCCCC(=O)OCC
- odorant receptor agonist call (OR2L13 (Homo sapiens)): inactive

SMILES: CCCCCCCCCC(=O)OCC
- odorant receptor agonist call (OR2L13 (Homo sapiens)): inactive
- odorant receptor agonist call (OR2M3 (Homo sapiens)): inactive

SMILES: CC(=O)O
- odorant receptor agonist call (OR2L13 (Homo sapiens)): inactive
- odorant receptor agonist call (OR2M3 (Homo sapiens)): inactive

SMILES: CCC=CCCC=O
- odorant receptor agonist call (OR2M3 (Homo sapiens)): inactive

SMILES: C=C1CCC2CC1C2(C)C (configuration not stated)
- odorant receptor agonist call (OR2L13 (Homo sapiens)): inactive
- odorant receptor agonist call (OR2M3 (Homo sapiens)): inactive

SMILES: CCCCCCCCCCCCCCCCCC(=O)OC
- odorant receptor agonist call (OR2L13 (Homo sapiens)): inactive
